Data reported in ChEMBL document CHEMBL3822425, “Isatin Derived Spirocyclic Analogues with α-Methylene-γ-butyrolactone as Anticancer Agents: A Structure-Activity Relationship Study” (J Med Chem, 2016).
Calls of active or inactive are those of the source. The calls are words filed in the database; no cut-off is given here.

Assays:
HeLa [1] = assay: Induction of apoptosis in human HeLa cells assessed as PARP cleavage after 24 to 48 hrs by Western blot analysis; assay type: functional, cell-based
Outline: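 Cells collected with media and trypsinized pellet combined, lysed in RIPA buffer (pH 8.0), 4-20% SDS-PAGE, Western blot with anti-PARP to detect cleavage; HeLa timepoint 48 h.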

A549 [2] = assay: Inhibition of TNFalpha-induced IKKbeta-mediated NF-kappaB activity in human A549 cells at 10 uM after 2 hrs followed by TNFalpha addition for 7 hrs by ONE-Glo Luciferase reporter based luminescence assay; assay type: cell-based
Outline: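 A549 luciferase cells grown 5 passages without TNFα then 2 passages with or without 5 ng/mL TNFα; 50,000 per well overnight; 10 µM compound 2 h; then 20 ng/mL TNFα 7 h; PrestoBlue 10 min (560ex/590em) viability; ONE-Glo 10 min, luminescence 1000 ms.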

A549 [3] = assay: Inhibition of TNFalpha-induced IKKbeta-mediated NF-kappaB activity in human A549 cells at 10 uM after 2 hrs followed by TNFalpha addition for 3 hrs by ONE-Glo Luciferase reporter based luminescence assay; assay type: cell-based
[4] = Inhibition of TNFalpha-induced IKKbeta-mediated NF-kappaB activity in human A549 cells after 2 hrs followed by TNFalpha addition for 3 hrs by ONE-Glo Luciferase reporter based luminescence assay; assay type: cell-based
Outline: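 A549 NF-κB luciferase cells (hygromycin B-maintained), 50,000 per well overnight; compound 2 h, then 20 ng/mL TNFα 3 h; alamarBlue 3 h as seeding/viability control; ONE-Glo added, 10 min room temperature, luminescence at 1000 ms.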

serum albumin = serum albumin (Homo sapiens, UniProt P02768); assay: Binding affinity to human serum albumin assessed as half life by HPLC analysis; assay type: ADME
serum albumin, sequence (P02768 whole entry): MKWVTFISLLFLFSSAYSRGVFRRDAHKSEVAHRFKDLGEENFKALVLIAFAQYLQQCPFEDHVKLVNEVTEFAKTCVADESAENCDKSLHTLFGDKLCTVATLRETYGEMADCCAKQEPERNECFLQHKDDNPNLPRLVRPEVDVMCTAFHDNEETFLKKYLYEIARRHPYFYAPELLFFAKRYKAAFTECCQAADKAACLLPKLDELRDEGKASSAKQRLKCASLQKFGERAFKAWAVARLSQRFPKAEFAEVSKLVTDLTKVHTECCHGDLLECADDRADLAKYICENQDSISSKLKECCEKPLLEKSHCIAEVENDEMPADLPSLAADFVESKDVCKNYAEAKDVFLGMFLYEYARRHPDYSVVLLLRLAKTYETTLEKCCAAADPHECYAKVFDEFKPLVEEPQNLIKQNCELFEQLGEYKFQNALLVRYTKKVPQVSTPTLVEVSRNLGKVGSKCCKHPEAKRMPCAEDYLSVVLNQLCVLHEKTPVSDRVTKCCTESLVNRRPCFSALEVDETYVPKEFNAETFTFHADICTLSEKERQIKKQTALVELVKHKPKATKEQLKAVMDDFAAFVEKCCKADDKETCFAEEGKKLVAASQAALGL

[5] = molecular target: T1, Inhibitor of nuclear factor kappa-B kinase subunit beta (Homo sapiens) (UniProt O14920); assay: Inhibition of IKKbeta in human MDA-MB-231 cells assessed as reduction in IkappaBalpha phosphorylation by Western blot analysis; assay type: cell-based
T1 sequence (whole entry): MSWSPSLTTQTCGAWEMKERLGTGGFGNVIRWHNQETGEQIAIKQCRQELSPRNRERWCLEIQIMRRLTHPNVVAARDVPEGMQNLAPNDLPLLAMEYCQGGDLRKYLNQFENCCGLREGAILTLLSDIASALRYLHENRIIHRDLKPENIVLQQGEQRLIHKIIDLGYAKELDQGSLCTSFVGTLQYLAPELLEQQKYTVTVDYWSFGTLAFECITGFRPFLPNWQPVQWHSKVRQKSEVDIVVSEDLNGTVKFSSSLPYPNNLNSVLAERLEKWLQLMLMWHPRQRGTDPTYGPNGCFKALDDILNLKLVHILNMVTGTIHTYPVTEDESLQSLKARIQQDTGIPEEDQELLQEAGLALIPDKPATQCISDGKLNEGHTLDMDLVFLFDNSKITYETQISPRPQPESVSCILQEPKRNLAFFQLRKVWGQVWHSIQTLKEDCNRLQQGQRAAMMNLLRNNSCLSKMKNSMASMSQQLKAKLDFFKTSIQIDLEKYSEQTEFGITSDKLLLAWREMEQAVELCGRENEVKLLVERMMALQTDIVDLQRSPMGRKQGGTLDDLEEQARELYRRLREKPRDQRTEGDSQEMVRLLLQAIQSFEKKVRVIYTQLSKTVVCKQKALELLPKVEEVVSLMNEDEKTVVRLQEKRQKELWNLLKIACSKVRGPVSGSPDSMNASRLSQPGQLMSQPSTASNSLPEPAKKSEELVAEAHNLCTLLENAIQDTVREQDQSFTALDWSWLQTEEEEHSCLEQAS
Outline: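 MDA-MB-231 cytoplasmic fractions: swelling 30 min on ice in HEPES/KCl/EDTA/DTT buffer with inhibitors, 1.25% NP-40, centrifuged; lysates on 4-20% gels, PVDF, anti-phospho-IκBα and anti-IκBα, tubulin or GAPDH loading control, ECL detection.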

[6] = molecular target: T1, Inhibitor of nuclear factor kappa-B kinase subunit beta (Homo sapiens); assay: Inhibition of IKKbeta in human MIAPaCa2 cells assessed as reduction in IkappaBalpha phosphorylation at 10 to 20 uM by Western blot analysis; assay type: cell-based; settings: MIA PaCa-2
MDA-MB-231 [7] = assay: Cytotoxicity against human MDA-MB-231 cells assessed as cell growth inhibition after 3 days by presto blue dye based plate reader method; assay type: functional
Outline: (§1)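 Cells in DMEM high glucose/10% FBS (A2780 in RPMI/10% FBS), 4,000 per well, overnight, then 40 to 0.039 µM or vehicle, 24, 48, 72 h at 37°C, 5% CO2; PrestoBlue 15 min, fluorescence 560ex/590em; growth as 100×[(T−Tz)/(C−Tz)] per NCI algorithm.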

MDA-MB-231 [8] = assay: Cytotoxicity against human MDA-MB-231 cells assessed as cell growth inhibition at 0.039 to 40 uM by presto blue dye based plate reader method; assay type: functional; settings: TDE = time-dependent effect
HeLa [9] = assay: Anticlonogenic activity against human HeLa cells assessed as inhibition of colony formation after 2 to 7 days by crystal violet staining; assay type: functional, cell-based
Outline: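 HeLa cells seeded at 500-1000 per well, grown 24 h, drug-treated 48 h at 37°C (DMSO control), then fresh medium for 7 days; methanol fixed 15 min, 0.1% crystal violet 30 min at room temperature, colonies over 50 cells counted.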

SK-OV-3 [10] = assay: Induction of apoptosis in human SKOV3 cells assessed as caspase 3/7 activation after 24 hrs in presence of cisplatin by Caspase Glo-3/7 luminescence assay; assay type: functional, cell-based
Outline: (§2)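 SKOV3 at 3,000 cells per well, overnight; compound 24 h; alamarBlue 3 h with fluorescence 560ex/590em as viability read; Caspase-Glo 3/7 reagent, shaken 30 s, 1 h room temperature, luminescence at 1000 ms integration.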

A2780 [11] = assay: Potentiation of cisplatin-induced growth inhibition of human A2780 cells assessed as combination index at 1 to 10 uM after 3 days; assay type: functional
Outline: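 Combination index values derived from median effect plots and dose-effect curves of combined treatments.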

A2780 [12] = assay: Anticancer activity against human A2780 cells xenografted in nude C57B6 mouse orthotopic model of ovarian cancer assessed as tumor growth inhibition administered ip 5 days a week for 4 weeks; assay type: functional
Outline: (§3)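 Nude mice injected with 2 million A2780 ovarian cancer cells; treatment began day 3 (7 groups). Arms: vehicle, 1, 2.5 or 5 mg/kg given 5 days/week to day 30; cisplatin 2 or 4 mg/kg on days 5, 9, 14, 21; or 2.5 mg/kg plus 2 mg/kg cisplatin. Day 30: mice sacrificed, tumors removed and weighed.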

A2780 [13] = assay: Anticancer activity against human A2780 cells xenografted in nude C57B6 mouse orthotopic model of ovarian cancer assessed as tumor growth inhibition at 5 mg/kg administered ip 5 days a week for 4 weeks; assay type: functional; settings: read-out: TGI; outline: as §3
Mus musculus [14] = assay: Toxicity in nude C57B6 mouse orthotopic model of ovarian cancer xenografted with human A2780 cells assessed overt toxicity at 1 to 5 mg/kg administered ip 5 days a week for 4 weeks; assay type: organism-based; settings: in vivo
A2780 [15] = assay: Anticancer activity against human A2780 cells xenografted in nude C57B6 mouse orthotopic model of ovarian cancer assessed as tumor growth inhibition at 2.5 mg/kg administered ip 5 days a week for 4 weeks; assay type: functional; settings: read-out: TGI; outline: as §3
A2780 [16] = assay: Anticancer activity against human A2780 cells xenografted in nude C57B6 mouse orthotopic model of ovarian cancer assessed as tumor growth inhibition at 2.5 mg/kg administered ip 5 days a week for 4 weeks in presence of 2 mg/kg of cisplatin; assay type: functional; outline: as §3
Mus musculus [17] = assay: Downregulation of NF-kappaB p65 in human A2780 cells xenografted in nude C57B6 mouse by immunohistochemistry method; assay type: functional, organism-based
Outline: (§4)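 A2780 tumors from the day-30 nude-mouse study: H&E staining to locate tumor areas, cores punched into a tissue microarray, sections stained with rabbit anti-p65 or anti-Mcl-1 via polymer detection, scored 0-3 by percentage of positive cells (3 = ≥67% positive).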

Mus musculus [18] = assay: Downregulation of Mcl-1 in human A2780 cells xenografted in nude C57B6 mouse by immunohistochemistry method; assay type: functional, organism-based; outline: as §4
Mus musculus [19] = assay: Downregulation of NF-kappaB p65 in human A2780 cells xenografted in nude C57B6 mouse in presence of cisplatin by […]; assay type: functional, organism-based
Mus musculus [20] = assay: Downregulation of Mcl-1 in human A2780 cells xenografted in nude C57B6 mouse in presence of cisplatin by […]; assay type: functional, organism-based
A2780 [21] = assay: Cytotoxicity against human A2780 cells assessed as cell growth inhibition after 3 days by presto blue dye based plate reader method; assay type: functional; settings: A2780, 72 h; outline: as §1
A2780 [22] = assay: Potency index, ratio of parthenolide EC50 to compound EC50 for cell growth inhibition of human A2780 cells; assay type: functional
SK-OV-3 [23] = assay: Induction of apoptosis in human SKOV3 cells assessed as caspase 3/7 activation after 24 hrs in absence of cisplatin by Caspase Glo-3/7 luminescence assay; assay type: functional, cell-based; outline: as §2
A2780 [24] = assay: Potency index, ratio of ibrutinib EC50 to compound EC50 for cell growth inhibition of human A2780 cells; assay type: functional
HeLa [25] = assay: Cytotoxicity against human HeLa cells expressing GFP assessed as cell growth inhibition after 3 days by presto blue dye based plate reader method; assay type: functional; settings: 72 h; outline: as §1
[26] = Cytotoxicity against human MIAPaCa2 cells assessed as cell growth inhibition after 3 days by presto blue dye based plate reader method; assay type: functional; settings: MIA PaCa-2, 72 h; outline: as §1
SW480 [27] = assay: Cytotoxicity against human SW480 cells assessed as cell growth inhibition after 3 days by presto blue dye based plate reader method; assay type: functional; settings: SW480, 72 h
HeLa [28] = assay: Potency index, ratio of parthenolide IC50 to compound IC50 for cell growth inhibition of human HeLa cells; assay type: functional
MIA PaCa-2 [29] = assay: Potency index, ratio of parthenolide IC50 to compound IC50 for cell growth inhibition of human MIAPaCa2 cells; assay type: functional
SW480 [30] = assay: Potency index, ratio of parthenolide IC50 to compound IC50 for cell growth inhibition of human SW480 cells; assay type: functional
HeLa [31] = assay: Potency index, ratio of ibrutinib IC50 to compound IC50 for cell growth inhibition of human HeLa cells; assay type: functional
MIA PaCa-2 [32] = assay: Potency index, ratio of ibrutinib IC50 to compound IC50 for cell growth inhibition of human MIAPaCa2 cells; assay type: functional
SW480 [33] = assay: Potency index, ratio of ibrutinib IC50 to compound IC50 for cell growth inhibition of human SW480 cells; assay type: functional

In the case of `C=C1CC2(OC1=O)C(=O)Nc1ccccc12` (configuration not stated), the Activity (HeLa [1]) is reported as “Active”, the inhibition (A549 [2]) is reported as 75% and the inhibition (A549 [3]) is reported as > 70%. For the same compound, the IC50 [4] was 4000 nM, the half-life (serum albumin) was 4.83 h and the inhibition [5] was “Active”. The inhibition [6] was “Active”, the “growth inhibition (GI)” value (MDA-MB-231 [7]) was “Dose-dependent effect” and the “growth inhibition (GI)” value (MDA-MB-231 [8]) was “tde”. For the same compound, the inhibition (HeLa [9]) was “Dose-dependent effect”, the Activity (SK-OV-3 [10]) was “Active” and the CI (A2780 [11]) was <1. The TGI (A2780 [12]) was 10%, the inhibition (A2780 [12]) was “Dose-dependent effect” and the inhibition in vivo at 5 mg/kg (A2780 [13]) was 40%. For the same compound, the Activity (Mus musculus [14]) was “Non-toxic”, the inhibition in vivo at 2.5 mg/kg (A2780 [15]) was 21% and the TGI (A2780 [16]) was 65%. For the same compound, the Activity (Mus musculus [17]) was “Active”, the Activity (Mus musculus [18]) was “Active” and the Activity (Mus musculus [19]) was “Active”. For the same compound, the Activity (Mus musculus [20]) was “Active”, the EC50 (A2780 [21]) was 2300 nM and the “Ratio EC50” value (A2780 [22]) was 4. For the same compound, the Activity (SK-OV-3 [23]) was “Active”.

In the case of `C=C1CC2(OC1=O)C(=O)Nc1c(C)ccc(C)c12` (configuration not stated), the EC50 (A2780 [21]) is reported as 1000 nM, the “Ratio EC50” value (A2780 [22]) is reported as 13 and the “Ratio EC50” value (A2780 [24]) is reported as 20. For the same compound, the IC50 (HeLa [25]) was 3200 nM, the IC50 [26] was 900 nM and the IC50 (SW480 [27]) was 1200 nM. The “Ratio IC50” value (HeLa [28]) was 2, the “Ratio IC50” value (MIA PaCa-2 [29]) was 2 and the “Ratio IC50” value (SW480 [30]) was 2. The “Ratio IC50” value (HeLa [31]) was 5, the “Ratio IC50” value (MIA PaCa-2 [32]) was 5 and the “Ratio IC50” value (SW480 [33]) was 5.
